# Experiments:
# Assay type in all cases: functional
# Coptotermes formosanus [1] = assay: Antifeedant activity against Coptotermes formosanus placed on 0.01 % wt/wt compound treated filter paper assessed as filter paper consumption measured 21 days post compound exposure (reference value: 23.6 +/- 13.6 mg)
# Coptotermes formosanus [2] = assay: Termiticidal activity against Coptotermes formosanus placed on 0.1 % wt/wt compound treated filter paper assessed as termite mortality measured 17 days post compound exposure
# Outline: (§1)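 Treated filter paper disks moistened with 100 µL water; 20 C. formosanus workers (third instar or greater) plus 1 soldier per dish from field colonies kept on spruce, ca. 100% RH, 26.6 °C. Daily mortality scored for 3 weeks; cumulative percent mortality from four replicates, each a different colony; water-only controls; ANOVA, protected Fisher LSD (P < 0.05) after arcsine square-root transform.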
# Coptotermes formosanus [3] = assay: Antifeedant activity against Coptotermes formosanus placed on 0.1 % wt/wt compound treated filter paper assessed as filter paper consumption measured 21 days post compound exposure (reference value: 23.6 +/- 13.6 mg)
# Coptotermes formosanus [4] = assay: Termiticidal activity against Coptotermes formosanus placed on 0.001 % wt/wt compound treated filter paper assessed as termite mortality measured 13 days post compound exposure; outline: as §1
# Coptotermes formosanus [5] = assay: Antifeedant activity against Coptotermes formosanus placed on 0.001 % wt/wt compound treated filter paper assessed as filter paper consumption measured 21 days post compound exposure (reference value: 23.6 +/- 13.6 mg)
# Coptotermes formosanus [6] = assay: Termiticidal activity against Coptotermes formosanus placed on 0.5 % wt/wt compound treated filter paper assessed as termite mortality measured 9 days post compound exposure; outline: as §1
# Coptotermes formosanus [7] = assay: Termiticidal activity against Coptotermes formosanus placed on 0.001 % wt/wt compound treated filter paper assessed as termite mortality measured 9 days post compound exposure; outline: as §1
# Coptotermes formosanus [8] = assay: Termiticidal activity against Coptotermes formosanus placed on 0.01 % wt/wt compound treated filter paper assessed as termite mortality measured 9 days post compound exposure; outline: as §1
# Coptotermes formosanus [9] = assay: Termiticidal activity against Coptotermes formosanus placed on 0.05 % wt/wt compound treated filter paper assessed as termite mortality measured 11 days post compound exposure; outline: as §1
# Coptotermes formosanus [10] = assay: Antifeedant activity against Coptotermes formosanus placed on 0.5 % wt/wt compound treated filter paper assessed as filter paper consumption measured 21 days post compound exposure (reference value: 23.6 +/- 13.6 mg)
# Coptotermes formosanus [11] = assay: Termiticidal activity against Coptotermes formosanus placed on 0.1 % wt/wt compound treated filter paper assessed as termite mortality measured 21 days post compound exposure; outline: as §1
# Coptotermes formosanus [12] = assay: Termiticidal activity against Coptotermes formosanus placed on 0.5 % wt/wt compound treated filter paper assessed as termite mortality measured 11 days post compound exposure; outline: as §1
# Coptotermes formosanus [13] = assay: Termiticidal activity against Coptotermes formosanus placed on 0.05 % wt/wt compound treated filter paper assessed as termite mortality measured 17 days post compound exposure; outline: as §1
# Coptotermes formosanus [14] = assay: Termiticidal activity against Coptotermes formosanus placed on 0.01 % wt/wt compound treated filter paper assessed as termite mortality measured 11 days post compound exposure; outline: as §1
# Coptotermes formosanus [15] = assay: Termiticidal activity against Coptotermes formosanus placed on 0.5 % wt/wt compound treated filter paper assessed as termite mortality measured 17 days post compound exposure; outline: as §1
# Coptotermes formosanus [16] = assay: Termiticidal activity against Coptotermes formosanus placed on 0.1 % wt/wt compound treated filter paper assessed as termite mortality measured 9 days post compound exposure; outline: as §1
# Coptotermes formosanus [17] = assay: Termiticidal activity against Coptotermes formosanus placed on 0.5 % wt/wt compound treated filter paper assessed as termite mortality measured 3 days post compound exposure; outline: as §1
# Coptotermes formosanus [18] = assay: Termiticidal activity against Coptotermes formosanus placed on 0.05 % wt/wt compound treated filter paper assessed as termite mortality measured 21 days post compound exposure; outline: as §1
# Coptotermes formosanus [19] = assay: Termiticidal activity against Coptotermes formosanus placed on 0.01 % wt/wt compound treated filter paper assessed as termite mortality measured 13 days post compound exposure; outline: as §1
# Coptotermes formosanus [20] = assay: Termiticidal activity against Coptotermes formosanus placed on 0.5 % wt/wt compound treated filter paper assessed as termite mortality measured 13 days post compound exposure; outline: as §1
# Coptotermes formosanus [21] = assay: Termiticidal activity against Coptotermes formosanus placed on 0.1 % wt/wt compound treated filter paper assessed as termite mortality measured 11 days post compound exposure; outline: as §1
# Coptotermes formosanus [22] = assay: Termiticidal activity against Coptotermes formosanus placed on 0.1 % wt/wt compound treated filter paper assessed as termite mortality measured 6 days post compound exposure; outline: as §1
# Coptotermes formosanus [23] = assay: Termiticidal activity against Coptotermes formosanus placed on 0.5 % wt/wt compound treated filter paper assessed as termite mortality measured 21 days post compound exposure; outline: as §1
# Coptotermes formosanus [24] = assay: Termiticidal activity against Coptotermes formosanus placed on 0.05 % wt/wt compound treated filter paper assessed as termite mortality measured 9 days post compound exposure; outline: as §1
# Coptotermes formosanus [25] = assay: Termiticidal activity against Coptotermes formosanus placed on 0.001 % wt/wt compound treated filter paper assessed as termite mortality measured 21 days post compound exposure; outline: as §1
# Coptotermes formosanus [26] = assay: Antifeedant activity against Coptotermes formosanus placed on 0.05 % wt/wt compound treated filter paper assessed as filter paper consumption measured 21 days post compound exposure (reference value: 23.6 +/- 13.6 mg)
# Coptotermes formosanus [27] = assay: Termiticidal activity against Coptotermes formosanus placed on 0.05 % wt/wt compound treated filter paper assessed as termite mortality measured 6 days post compound exposure; outline: as §1
# Coptotermes formosanus [28] = assay: Termiticidal activity against Coptotermes formosanus placed on 0.001 % wt/wt compound treated filter paper assessed as termite mortality measured 6 days post compound exposure; outline: as §1
# Coptotermes formosanus [29] = assay: Termiticidal activity against Coptotermes formosanus placed on 0.01 % wt/wt compound treated filter paper assessed as termite mortality measured 6 days post compound exposure; outline: as §1
# Coptotermes formosanus [30] = assay: Termiticidal activity against Coptotermes formosanus placed on 0.01 % wt/wt compound treated filter paper assessed as termite mortality measured 17 days post compound exposure; outline: as §1
# Coptotermes formosanus [31] = assay: Termiticidal activity against Coptotermes formosanus placed on 0.05 % wt/wt compound treated filter paper assessed as termite mortality measured 13 days post compound exposure; outline: as §1
# Coptotermes formosanus [32] = assay: Termiticidal activity against Coptotermes formosanus placed on 0.001 % wt/wt compound treated filter paper assessed as termite mortality measured 11 days post compound exposure; outline: as §1
# Coptotermes formosanus [33] = assay: Termiticidal activity against Coptotermes formosanus placed on 0.1 % wt/wt compound treated filter paper assessed as termite mortality measured 13 days post compound exposure; outline: as §1
# Coptotermes formosanus [34] = assay: Termiticidal activity against Coptotermes formosanus placed on 0.001 % wt/wt compound treated filter paper assessed as termite mortality measured 17 days post compound exposure; outline: as §1
# Coptotermes formosanus [35] = assay: Termiticidal activity against Coptotermes formosanus placed on 0.01 % wt/wt compound treated filter paper assessed as termite mortality measured 21 days post compound exposure; outline: as §1
# Coptotermes formosanus [36] = assay: Termiticidal activity against Coptotermes formosanus placed on 0.5 % wt/wt compound treated filter paper assessed as termite mortality measured 6 days post compound exposure; outline: as §1
structure (smiles),measurement,setting,value
CC1=C(C)C(=O)C(Cl)=C(Cl)C1=O,Activity,Coptotermes formosanus [1],25 mg
same,mortality,Coptotermes formosanus [2],60%
same,Activity,Coptotermes formosanus [3],13.1 mg
same,mortality,Coptotermes formosanus [4],26.3%
same,Activity,Coptotermes formosanus [5],17.5 mg
same,mortality,Coptotermes formosanus [6],100%
same,mortality,Coptotermes formosanus [7],2.5%
same,mortality,Coptotermes formosanus [8],3.8%
same,mortality,Coptotermes formosanus [9],3.4%
same,Activity,Coptotermes formosanus [10],3.2 mg
same,mortality,Coptotermes formosanus [11],68.8%
same,mortality,Coptotermes formosanus [12],100%
same,mortality,Coptotermes formosanus [13],5%
same,mortality,Coptotermes formosanus [14],3.8%
same,mortality,Coptotermes formosanus [15],100%
same,mortality,Coptotermes formosanus [16],26.3%
same,mortality,Coptotermes formosanus [17],100%
same,mortality,Coptotermes formosanus [18],5%
same,mortality,Coptotermes formosanus [19],7.5%
same,mortality,Coptotermes formosanus [20],100%
same,mortality,Coptotermes formosanus [21],30.4%
same,mortality,Coptotermes formosanus [22],1.3%
same,mortality,Coptotermes formosanus [23],100%
same,mortality,Coptotermes formosanus [24],1.3%
same,mortality,Coptotermes formosanus [25],27.5%
same,Activity,Coptotermes formosanus [26],18.3 mg
same,mortality,Coptotermes formosanus [27],0%
same,mortality,Coptotermes formosanus [28],1.3%
same,mortality,Coptotermes formosanus [29],3.8%
same,mortality,Coptotermes formosanus [30],10%
same,mortality,Coptotermes formosanus [31],5%
same,mortality,Coptotermes formosanus [32],6.8%
same,mortality,Coptotermes formosanus [33],41.3%
same,mortality,Coptotermes formosanus [34],26.3%
same,mortality,Coptotermes formosanus [35],10%
same,mortality,Coptotermes formosanus [36],100%
